Results on 1 compound are retold here after ChEMBL document CHEMBL1142137 (Antimicrob Agents Chemother, 2007).

Converted amounts (≈) assume the structure as drawn.

Data set [1] concerns Mus musculus. The data set is described as follows: T>MIC in leukopenic mouse with renal failure at 15 mg/kg, sc. On the set-up: dose 15 mg/kg, route subcutaneous. The settings on record: in vivo. The data set is classed as ADME, organism-based.
The test system of data set [2] is Mus musculus. The data set is described as follows: Effect on survival of Swiss mouse infected with penicillin-resistant Streptococcus pneumoniae P-15986 at 15 mg/kg, sc. The settings on record: route subcutaneous. The data set is classed as functional. In outline: (§1)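 Female Swiss albino mice, 6-7 weeks old, made leukopenic with cyclophosphamide 150 mg/kg ip daily ×3 from 4 days before challenge. Renal failure from one uranyl nitrate 6 mg/kg ip dose 4 days before challenge. Intratracheal inoculum of ~10^7 log-phase CFU under pentobarbital. […] 12-15 mice/group; deaths recorded daily for 10 days; Mantel-Haenszel comparison.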

A short description of data set [3]: Half life in leukopenic mouse with renal failure at 25 mg/kg, sc. The settings on record: in vivo. Set-up: dose 25 mg/kg, route subcutaneous. The data set is classed as ADME, organism-based. In outline: (§2)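 Terminal t1/2 = ln 2/kel, kel from least-squares slope of linear portions of log concentration-time curve; data fitted to one-compartment open model, zero-order absorption, first-order elimination.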

Data set [4] is described as follows: Cmax in leukopenic mouse with renal failure at 7 mg/kg, sc after 0.5 hrs. The settings on record: in vivo. The format is ADME, organism-based. On the set-up: dose 7 mg/kg, route subcutaneous.
Data set [5] deals with Streptococcus pneumoniae. The experiment in a line: Antibacterial activity against penicillin-resistant Streptococcus pneumoniae P-12698. The data set is classed as functional. In outline: (§3)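 Tube dilution in Mueller-Hinton infusion broth with 5% sterile horse serum, using twofold antibiotic dilutions. Tubes were incubated 18 h at 37°C in 10% CO2-air. MIC was the lowest concentration with no turbidity visible to the naked eye.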

Data set [6] concerns Streptococcus pneumoniae. The experiment in a line: Antibacterial activity against penicillin-susceptible Streptococcus pneumoniae P-52181.
Data set [7] can be described thus: AUC in leukopenic mouse with renal failure at 7 mg/kg, sc. Set-up: dose 7 mg/kg, route subcutaneous. The format is ADME, organism-based. The note with it: plasma. In a few lines: (§4)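 Uninfected female Swiss mice (6-7 weeks) made leukopenic with cyclophosphamide (150 mg/kg i.p. […] from 4 days pre-challenge) and given uranyl nitrate 6 mg/kg i.p. once, 4 days earlier. […] AUC0-24 by trapezoid method from one-compartment fit.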

Data set [8] concerns Streptococcus pneumoniae. The experiment in a line: Antibacterial activity against penicillin-resistant Streptococcus pneumoniae P-54988. The format is functional. In a few lines: as §3
Data set [9] relates to Streptococcus pneumoniae. The data set is described as follows: Antibacterial activity against penicillin-resistant Streptococcus pneumoniae P-15986. The format is functional. In outline:
as §3

Data set [10] concerns Mus musculus. The experiment in a line: T>MIC in leukopenic mouse with renal failure at 7 mg/kg, sc. The data set is classed as ADME, organism-based. On the set-up: dose 7 mg/kg, route subcutaneous. The note with it: in vivo.
Data set [11] is described as follows: Cmax in human at 1 g, po after 0.5 hrs. The data set is classed as ADME, organism-based. On the set-up: dose 1 g, route oral. The settings on record: in vivo.
A short description of data set [12]: Cmax in leukopenic mouse with renal failure at 15 mg/kg, sc after 0.5 hrs. The data set is classed as ADME, organism-based. Set-up: dose 15 mg/kg, route subcutaneous. The note with it: in vivo.
The nature of data set [13]: AUC in human at 1 g, po. The note with it: plasma. The format is ADME, organism-based.
In data set [14] the test system is Mus musculus. The data set is described as follows: T>MIC in leukopenic mouse with renal failure at 25 mg/kg, sc. The data set is classed as ADME, organism-based. Set-up: dose 25 mg/kg, route subcutaneous. The settings on record: in vivo.
Data set [15] concerns Mus musculus. The data set is described as follows: Effect on survival of Swiss mouse infected with penicillin-resistant Streptococcus pneumoniae P-12698 at 15 mg/kg, sc. The data set is classed as functional. The settings on record: route subcutaneous. In a few lines: as §1
The nature of data set [16]: Half life in leukopenic mouse with renal failure at 7 mg/kg, sc. The format is ADME, organism-based. On the set-up: dose 7 mg/kg, route subcutaneous. The note with it: in vivo. In a few lines:
as §2

The test system of data set [17] is Mus musculus. The data set is described as follows: Effect on survival of Swiss mouse infected with penicillin-susceptible Streptococcus pneumoniae P-52181 at 15 mg/kg, sc.
Data set [18] is described as follows: Half life in leukopenic mouse with renal failure at 15 mg/kg, sc. Set-up: dose 15 mg/kg, route subcutaneous. The data set is classed as ADME, organism-based. The note with it: in vivo. In outline: as §2
Data set [19] is described as follows: Cmax in leukopenic mouse with renal failure at 25 mg/kg, sc after 0.5 hrs. Set-up: dose 25 mg/kg, route subcutaneous. The settings on record: in vivo. The format is ADME, organism-based.
Data set [20] is described as follows: AUC in leukopenic mouse with renal failure at 25 mg/kg, sc. The format is ADME, organism-based. On the set-up: dose 25 mg/kg, route subcutaneous. The note with it: plasma. In a few lines: as §4
Data set [21] is described as follows: Half life in human at 1 g, po. The note with it: in vivo. The format is ADME, organism-based.
Data set [22] concerns Mus musculus. The experiment in a line: Effect on survival of Swiss mouse infected with penicillin-resistant Streptococcus pneumoniae P-54988 at 15 mg/kg, sc. The format is functional. The note with it: route subcutaneous. In outline:
as §1

Data set [23] in a line: AUC in leukopenic mouse with renal failure at 15 mg/kg, sc. On the set-up: dose 15 mg/kg, route subcutaneous. The data set is classed as ADME, organism-based. The settings on record: plasma. In outline:
as §4

In data set [24] the test system is Mus musculus. The experiment in a line: Effect on survival of Swiss mouse infected with penicillin-resistant Streptococcus pneumoniae P-12698 at 25 mg/kg, sc. The data set is classed as functional. The note with it: route subcutaneous. In outline: as §1

Broadly, the half-life is how long it takes for the measured level to halve. Higher therefore signals slow loss. One may read the Cmax as the highest concentration seen after dosing. By MIC is commonly meant the lowest concentration that inhibits growth of the organism. Read a low MIC as inhibition by little substance. For orientation: AUC means the area under the concentration-time curve, a measure of exposure. For the compound `CC1(C)S[C@@H]2[C@H](NC(=O)[C@H](N)c3ccc(O)cc3)C(=O)N2[C@H]1C(=O)O` [AMOXICILLIN], the figures for the “T>MIC” value in [1], in [10] and in [14] were 4 h, 4 h and 8 h, respectively. In addition, the survival at 15 mg/kg in data set [2] worked out at 82%; in data set [15], 50%; in data set [17], 83%; in data set [22], 81%. Besides, the half-life is 102 min in data set [3], 96 min in data set [16], 96 min in data set [18] and 90 min in data set [21]. Moreover, the Cmax worked out at 13000 ng/mL in [4], 19000 ng/mL in data set [11], 28000 ng/mL in data set [12] and 85 µg/mL in data set [19]. The MIC in [5] was 2 µg/mL (≈ 5.47 µM); in data set [6] it was 0.03 µg/mL (≈ 0.0821 µM); in data set [8], 2 µg/mL (≈ 5.47 µM); in data set [9], 4 µg/mL (≈ 10.9 µM). The AUC worked out at 46000 ng·h/mL in data set [7], 68000 ng·h/mL in data set [13], 227 µg·h/mL in data set [20] and 80000 ng·h/mL in [23]. The survival at 25 mg/kg in [24] was determined as 57%.
